The values below come from the array DNA melting data of Ke et al. (doi:10.1101/2024.01.08.574731).

Data set [1] is described as follows: folding enthalpy; higher = less favourable; fluorescence melt of hairpins on a sequencing array, two-state fit. The following applies: sodium 0.088 M. An outline of the steps: (§1)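 Cy3 fluorescence of library hairpins on a sequenced MiSeq flow cell, with annealed Cy3 and quencher oligos, was imaged in 50 mM Na-HEPES pH 8.0, 25 mM NaCl in 2.5 °C steps up to 60 °C. Signals were normalised to pre-quench Cy3 and to control variants. Melting temperature and folding enthalpy came from bootstrapped two-state fits, inverse-variance combined over four replicates. Fitted temperatures were raised by 9.35 °C to match UV melts.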

Data set [2] can be described thus: melting temperature; fluorescence melt of hairpins on a sequencing array, two-state fit, raised by 9.35 °C to match UV melts. Conditions: sodium 0.088 M. The essentials: as §1

For GCGCTAGGAAACCAGCAC (.(((.(....).))).), the folding enthalpy in data set [1] was -9.67 kcal/mol. The Tm in data set [2] stood at 26.8 °C.
For the sequence GAGATGCCGAAAGGCCTC (((..(((....)))))), the folding enthalpy in data set [1] was -10.1 kcal/mol. Also, in data set [2], the Tm came out at 32.1 °C.
The like results for GCACAGCGAAAGCGATGC (((..((....))..))) were, in that order, -15.8 kcal/mol and 51.6 °C.
Consider GCAGGCGAAAGCCCGTGC ((((((....)))..))), for which the folding enthalpy in data set [1] is -13.1 kcal/mol. The Tm in data set [2] is 43.6 °C.
For the sequence GATAGCGAAAGCTATC ((((((....)))))), the folding enthalpy in data set [1] is -33 kcal/mol. Moreover, the Tm in data set [2] came out at 61.3 °C.
In the same order, the values of GGTGGGAAACCACC (((((....))))) are -24.4 kcal/mol and 62.4 °C.
Turning to GCATACGAAAGTAGCTGC ((((((....)))..))), the folding enthalpy in data set [1] was -23.6 kcal/mol. For the same sequence, the Tm in data set [2] worked out at 48.1 °C.
The like results for GCGACCGAAAGGTTACGC ((((((....)))..))) were, in that order, -26.6 kcal/mol and 50 °C.
As for GCGCTAGGAAACTAGCAC (.(((((....))))).), in data set [1], the folding enthalpy is -15.4 kcal/mol. For the same sequence, in data set [2], the Tm was determined as 44 °C.
As for GTACCTGGAAACAGGTAC (((((((....))))))), the folding enthalpy in data set [1] was -41.8 kcal/mol. In data set [2], the Tm turned out to be 61.9 °C.
The like results for GCTAAACGAAAGTTGAGC (((.(((....))).))) were, in that order, -31.8 kcal/mol and 50.8 °C.
For the sequence GGCCTCGAAAGAGTGCC ((((((....))).))), in data set [1], the folding enthalpy is -37.7 kcal/mol. Moreover, the Tm in data set [2] amounted to 58.2 °C.
On to GCTTCAGAAATGAAGC ((((((....)))))), for which the folding enthalpy in data set [1] is -33.7 kcal/mol. For the same sequence, in data set [2], the Tm came to 55.7 °C.
In the same order, the values of GGATTCGAAAGAACTCC ((((((....))).))) are -22 kcal/mol and 36 °C.
The like results for GCCGAAGGAAACTTCGAC (.(((((....))))).) were, in that order, -19.8 kcal/mol and 41 °C.
The like results for GGCCTCGAAAGAGCTGCC ((((((....)))..))) were, in that order, -24 kcal/mol and 45 °C.
Consider GCGCCGCGAAAGCAGAGC ((.(.((....)).).)), for which the folding enthalpy in data set [1] is -27.8 kcal/mol. Also, the Tm in data set [2] came out at 66.7 °C.
In the same order, the values of GACACCGCGAAAGCGGTC (((..(((....)))))) are -6.65 kcal/mol and 35.4 °C.
As to GGATTGACGAAAGTCTCC (((..(((....)))))), the folding enthalpy in data set [1] is -13.7 kcal/mol. In addition, the Tm in data set [2] was 28.4 °C.
In the same order, the values of GATGAAGGAAACTTCGTC ((.((((....)))).)) are -27 kcal/mol and 42.4 °C.
In the case of GGAGTGGAAACACTCC ((((((....)))))), the folding enthalpy in data set [1] was -33 kcal/mol. Further, in data set [2], the Tm was determined as 63.2 °C.
The like results for GCCCACCGAAAGGTGGC (((.(((....)))))) were, in that order, -9.61 kcal/mol and 62.3 °C.
On to GATCCGAACCCGGATC ((((((....)))))), for which the folding enthalpy in data set [1] was -38.9 kcal/mol. In addition, the Tm in data set [2] was 54.8 °C.
Take GCTTCAGGAAACTGAAGC (((((((....))))))): in data set [1], the folding enthalpy was -32.9 kcal/mol. Also, the Tm in data set [2] turned out to be 66 °C.
In the same order, the values of GACGCCGGAAACGGCGCC (.(((((....))))).) are -10.5 kcal/mol and 56.9 °C.
In the same order, the values of GGCCTGGGAAACCAAGCC (((.(((....))).))) are -30.1 kcal/mol and 45.4 °C.
The like results for GGAAGCGAAAGCTATTCC ((((((....)))..))) were, in that order, -14.1 kcal/mol and 35.8 °C.
For GGTCTAGGAAACTAGGCC ((.((((....)))).)), the folding enthalpy in data set [1] was -46.1 kcal/mol. Also, in data set [2], the Tm turned out to be 51.1 °C.
In the same order, the values of CGGGCGGAAACGCCACCG ((((((....)))..))) are -9.3 kcal/mol and 42.4 °C.
In the case of GAAAGTGGAAACACTCTC ((.((((....)))).)), in data set [1], the folding enthalpy is -19.4 kcal/mol. Moreover, the Tm in data set [2] came to 26.6 °C.
Take GATCCCCACAGGGATC ((((((....)))))): in data set [1], the folding enthalpy is -23 kcal/mol. In addition, in data set [2], the Tm is 66.4 °C.
The like results for GGCTTAGGAAACTAGGCC (((.(((....))).))) were, in that order, -31.3 kcal/mol and 48.7 °C.
In the same order, the values of GCGTTCGACGC ((((...)))) are -23.7 kcal/mol and 53.8 °C.
The like results for GGCCATGGAAACATGACC ((.((((....)))).)) were, in that order, -29.2 kcal/mol and 47.6 °C.
On to CGGATACGGAAACGTCCG (((..(((....)))))), for which the folding enthalpy in data set [1] was -18.6 kcal/mol. In data set [2], the Tm worked out at 40.4 °C.
As to GATCGCGAAAGCGATATC ((((((....)))..))), in data set [1], the folding enthalpy was -11.8 kcal/mol. In addition, the Tm in data set [2] amounted to 59.2 °C.
As for GTGTCGCCGAAAGGCCAC (((..(((....)))))), in data set [1], the folding enthalpy is -15 kcal/mol. The Tm in data set [2] was 44.4 °C.
In the same order, the values of CGGGCGGAAACGCCCCG ((((((....))).))) are -8.53 kcal/mol and 59.6 °C.
With GTTGCAGCGAAAGCTAAC (((..(((....)))))), the folding enthalpy in data set [1] was -11.6 kcal/mol. The Tm in data set [2] was 29.2 °C.
In the same order, the values of GCGCGGCGAAAGCACCGC (((..((....))..))) are -16.6 kcal/mol and 56.1 °C.
The like results for GATCAATTGTTGATC ((((((...)))))) were, in that order, -30.6 kcal/mol and 41.5 °C.
On to GCCATAGGAAACTACGGC (((.(((....))).))), for which, in data set [1], the folding enthalpy is -29.9 kcal/mol. The Tm in data set [2] is 40.6 °C.
The like results for GATCGCGGTTGCGATC ((((((....)))))) were, in that order, -25.1 kcal/mol and 68.9 °C.
The like results for GTACTCGAAAGAGTTTAC ((((((....)))..))) were, in that order, -9.32 kcal/mol and 30 °C.
For GCCCGTGCGAAAGCAGGC (((..(((....)))))), the folding enthalpy in data set [1] was -12.4 kcal/mol. Further, the Tm in data set [2] was 52 °C.
For GTGTAGGCGAAAGCCCAC (((..(((....)))))), in data set [1], the folding enthalpy was -17.4 kcal/mol. For the same sequence, the Tm in data set [2] amounted to 44.5 °C.
Take GCTCACGGAAACACGAGC ((((..(....)..)))): the folding enthalpy in data set [1] is -25.8 kcal/mol. The Tm in data set [2] came to 34 °C.
In the same order, the values of GATCATGTCATGATC ((((((...)))))) are -32.5 kcal/mol and 51.3 °C.
The like results for GGACACGAAAGTGACTCC ((((((....)))..))) were, in that order, -14.2 kcal/mol and 40.6 °C.
As for GTAGCGGAAACGCTAC ((((((....)))))), the folding enthalpy in data set [1] was -30.2 kcal/mol. Besides, the Tm in data set [2] worked out at 65.3 °C.
In the case of GCTCTCGAAAGAGTAGC ((((((....))).))), the folding enthalpy in data set [1] is -27.8 kcal/mol. The Tm in data set [2] is 47.2 °C.
GGGCCCGAAAGGGTGCCC ((((((....)))..))): the folding enthalpy in data set [1] is -15.7 kcal/mol. Further, the Tm in data set [2] worked out at 60.2 °C.
Take GAACCAGGAAACTGATTC (((.(((....))).))): in data set [1], the folding enthalpy was -20.5 kcal/mol. Moreover, in data set [2], the Tm worked out at 32.3 °C.
Regarding GCAGTGCGAAAGCATTGC (((.(((....))).))), the folding enthalpy in data set [1] is -55.4 kcal/mol. Besides, in data set [2], the Tm is 58.9 °C.
The like results for GATCTCAACGAGATC ((((((...)))))) were, in that order, -35.5 kcal/mol and 55.8 °C.
On to GAAACCCGAAAGGGGTTC (((.(((....))).))), for which the folding enthalpy in data set [1] was -29 kcal/mol. The Tm in data set [2] came to 59.2 °C.
Turning to GCTCACCGAAAGGTTAGC (((.(((....))).))), in data set [1], the folding enthalpy is -31 kcal/mol. In addition, in data set [2], the Tm came to 49.9 °C.
As for GATCTCCCCCGAGATC ((((((....)))))), the folding enthalpy in data set [1] is -36 kcal/mol. The Tm in data set [2] is 51.5 °C.
In the same order, the values of GATCGGCAGCCCGATC ((((((....)))))) are -36.1 kcal/mol and 54.9 °C.
With GCGCTCACGAAAGTGCGC (((..(((....)))))), the folding enthalpy in data set [1] was -37.8 kcal/mol. Moreover, in data set [2], the Tm is 60 °C.
GGGTGTGGAAACACGCCC (((.(((....))).))): the folding enthalpy in data set [1] is -39.6 kcal/mol. Besides, the Tm in data set [2] worked out at 62.5 °C.
In the case of GCATACGGAAACGTATGC (((((((....))))))), the folding enthalpy in data set [1] was -47.5 kcal/mol. The Tm in data set [2] came out at 67.7 °C.
In the same order, the values of GGGTCCGAAAGGAGTCCC ((((((....)))..))) are -19.6 kcal/mol and 46.5 °C.
For the sequence GATCACGATGGTGATC ((((((....)))))), the folding enthalpy in data set [1] was -36.1 kcal/mol. Also, in data set [2], the Tm was found to be 58.8 °C.
In the same order, the values of GTATGCGGAAACGTGTAC (((..((....))..))) are -30.2 kcal/mol and 39.4 °C.
In the same order, the values of CGGTGCGGAAACGCCCG (((.(((....)))))) are -30.8 kcal/mol and 58 °C.
The like results for GGTTACGAAAGTATAACC ((((((....)))..))) were, in that order, -20 kcal/mol and 37.2 °C.
For GGAGGACGAAAGTCGTCC (((.(((....))).))), the folding enthalpy in data set [1] is -28.9 kcal/mol. Besides, the Tm in data set [2] came to 59.4 °C.
Regarding GTGGTGGGAAACCGTCAC (((..((....))..))), in data set [1], the folding enthalpy is -19.8 kcal/mol. Besides, in data set [2], the Tm is 38.4 °C.
In the same order, the values of GATCGGCCTCCGATC ((((((...)))))) are -34.3 kcal/mol and 59.4 °C.
Regarding GGACCTGGAAACGGGTTC (.(((.(....).))).), the folding enthalpy in data set [1] is -26.6 kcal/mol. Besides, the Tm in data set [2] was determined as 38.6 °C.
Take GGTTATGGAAACATAGCC ((.((((....)))).)): in data set [1], the folding enthalpy was -31.1 kcal/mol. For the same sequence, in data set [2], the Tm amounted to 43.8 °C.
GCTTGCGAAAGCATCAGC ((((((....)))..))): the folding enthalpy in data set [1] is -11.8 kcal/mol. Further, the Tm in data set [2] came out at 37.1 °C.
As to GCACTGCGAAAGCGTTGC (((..((....))..))), the folding enthalpy in data set [1] is -23.6 kcal/mol. The Tm in data set [2] was 45.3 °C.
